Assay results as given in ChEMBL document CHEMBL1275555, “Genetic heterogeneity in pbp genes among clinically isolated group B Streptococci with reduced penicillin susceptibility” (2008).
In brackets after ≈: the same amount, converted by molar mass.

Tests used:
[1] = tested on: Streptococcus sp. 'group B'; assay: Antimicrobial activity against Group B streptococcus serotype VI R1 harboring F395L, V405A, R433H, H438Y, and G648A mutations in PBP 2X and T567I mutation in PBP 2B by broth microdilution method; format: functional
How it was run: (§1)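 Broth microdilution MICs following CLSI guidelines, using a commercial panel system; GBS clinical isolates and reference strains grown in Todd-Hewitt broth at 37°C. Each strain tested five times to confirm reproducibility, with S. pneumoniae ATCC 49619 as quality-control strain. No β-lactamase activity by acidimetric method in any strain.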

[2] = tested on: Streptococcus sp. 'group B'; assay: Antimicrobial activity against Group B streptococcus serotype VI R6 harboring F395L, V405A, R433H, H438Y, A374V and G648A mutations in PBP 2X and T567I mutation in PBP 2B by broth microdilution method; format: functional; how it was run: as §1
[3] = tested on: Streptococcus sp. 'group B'; assay: Antimicrobial activity against Group B streptococcus R8 harboring T77I, S353F and A514V in PBP 2X; V80A and G613R in PBP 2B; and L45P, N163K, N723S and G527V in PBP 1A by broth microdilution method; format: functional; how it was run: as §1
[4] = tested on: Streptococcus sp. 'group B'; assay: Antimicrobial activity against Group B streptococcus serotype V C1 harboring E63K mutation in PBP 2A and L41S mutation in PBP 1B by broth microdilution method; format: functional; how it was run: as §1
[5] = tested on: Streptococcus sp. 'group B'; assay: Antimicrobial activity against Group B streptococcus serotype III N3 by broth microdilution method; format: functional
How it was run: (§2)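 Broth microdilution MICs read on a commercial dried panel system (type 3J), following CLSI guidelines. Isolates were grown in Todd-Hewitt broth at 37°C. Each strain was tested five times for reproducibility, with S. pneumoniae ATCC 49619 as the quality-control strain. β-lactamase activity was checked by the acidimetric method.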

[6] = tested on: Streptococcus sp. 'group B'; assay: Antimicrobial activity against Group B Streptococcus serotype III NEM 316 by broth microdilution method; format: functional; how it was run: as §2
[7] = tested on: Streptococcus sp. 'group B'; assay: Antimicrobial activity against Group B streptococcus serotype VI N4 harboring E63K mutation in PBP 2A and L41S mutation in PBP 1B by broth microdilution method; format: functional; how it was run: as §1
[8] = tested on: Streptococcus sp. 'group B'; assay: Antimicrobial activity against Group B streptococcus serotype Ib R3 harboring Q557E, A400V mutations in PBP 2X and T567I, G539E mutations in PBP 2B by broth microdilution method; format: functional; how it was run: as §1
[9] = tested on: Streptococcus sp. 'group B'; assay: Antimicrobial activity against Group B streptococcus serotype VI R5 harboring F395L, V405A, R433H, H438Y, and G648A mutations in PBP 2X and T567I mutation in PBP 2B by broth microdilution method; format: functional; how it was run: as §1
[10] = tested on: Streptococcus sp. 'group B'; assay: Antimicrobial activity against Group B streptococcus serotype VI R4 harboring Q557E mutation in PBP 2X and T567I, Y262N mutations in PBP 2B by broth microdilution method; format: functional; how it was run: as §1
[11] = tested on: Streptococcus sp. 'group B'; assay: Antimicrobial activity against Group B streptococcus serotype Ib C2 harboring E63K mutation in PBP 2A and L41S mutation in PBP 1B by broth microdilution method; format: functional; how it was run: as §1
[12] = tested on: Streptococcus sp. 'group B'; assay: Antimicrobial activity against Group B Streptococcus serotype Ia N1 harboring E63K mutation in PBP 2A and L41S mutation in PBP 1B by broth microdilution method; format: functional; how it was run: as §1
[13] = tested on: Streptococcus sp. 'group B'; assay: Antimicrobial activity against Group B streptococcus serotype Ia R7 harboring T77I, F395V and S353F in PBP 2X; V80A and G613R in PBP 2B; and L45P, N163K, N723S and Y470F in PBP 1A by broth microdilution method; format: functional; how it was run: as §1
[14] = tested on: Streptococcus sp. 'group B'; assay: Antimicrobial activity against Group B Streptococcus serotype V harboring E63K mutation in PBP 2A and L41S mutation in PBP 1B by broth microdilution method
[15] = tested on: Streptococcus sp. 'group B'; assay: Antimicrobial activity against Group B streptococcus serotype VI R2 harboring F395L, V405A, R433H, H438Y, and G648A mutations in PBP 2X and T567I mutation in PBP 2B by broth microdilution method; format: functional; how it was run: as §1
[16] = tested on: Streptococcus sp. 'group B'; assay: Antimicrobial activity against Group B streptococcus serotype Ib N2 harboring E63K mutation in PBP 2A and L41S mutation in PBP 1B by broth microdilution method; format: functional; how it was run: as §1

| SMILES | MIC [1] [mg/L] | MIC [2] [mg/L] | MIC [3] [mg/L] | MIC [4] [mg/L] | MIC [5] [mg/L] | MIC [6] [mg/L] | MIC [7] [mg/L] | MIC [8] [mg/L] | MIC [9] [mg/L] | MIC [10] [mg/L] | MIC [11] [mg/L] | MIC [12] [mg/L] | MIC [13] [mg/L] | MIC [14] [mg/L] | MIC [15] [mg/L] | MIC [16] [mg/L] |
| --- | --- | --- | --- | --- | --- | --- | --- | --- | --- | --- | --- | --- | --- | --- | --- | --- |
| CC1(C)S[C@@H]2[C@H](NC(=O)[C@H](N)c3ccccc3)C(=O)N2[C@H]1C(=O)O [AMPICILLIN] | 0.5 (≈ 1.43 µM) | 0.5 (≈ 1.43 µM) | 0.5 (≈ 1.43 µM) | 0.12 (≈ 0.343 µM) | 0.12 (≈ 0.343 µM) | 0.12 (≈ 0.343 µM) | 0.12 (≈ 0.343 µM) | 0.25 (≈ 0.715 µM) | 0.5 (≈ 1.43 µM) | 0.25 (≈ 0.715 µM) | 0.25 (≈ 0.715 µM) | 0.12 (≈ 0.343 µM) | 0.5 (≈ 1.43 µM) | 0.12 (≈ 0.343 µM) | 0.5 (≈ 1.43 µM) | 0.25 (≈ 0.715 µM) |
| CO/N=C(\C(=O)N[C@@H]1C(=O)N2C(C(=O)OCOC(=O)C(C)(C)C)=C(/C=C\c3scnc3C)CS[C@H]12)c1csc(N)n1 [CEFDITOREN PIVOXIL] | 0.25 (≈ 0.403 µM) | 0.25 (≈ 0.403 µM) | 0.5 (≈ 0.805 µM) | ≤ 0.06 | ≤ 0.06 | ≤ 0.06 | ≤ 0.06 | 0.25 (≈ 0.403 µM) | 0.25 (≈ 0.403 µM) | 0.25 (≈ 0.403 µM) | ≤ 0.06 | ≤ 0.06 | 0.5 (≈ 0.805 µM) | ≤ 0.06 | 0.25 (≈ 0.403 µM) | ≤ 0.06 |
| CO/N=C(\C(=O)N[C@@H]1C(=O)N2C(C(=O)[O-])=C(C[N+]3(C)CCCC3)CS[C@H]12)c1csc(N)n1 [CEFEPIME] | 1 (≈ 2.08 µM) | 1 (≈ 2.08 µM) | 1 (≈ 2.08 µM) | ≤ 0.5 | ≤ 0.5 | ≤ 0.5 | ≤ 0.5 | ≤ 0.5 | 1 (≈ 2.08 µM) | 1 (≈ 2.08 µM) | ≤ 0.5 | ≤ 0.5 | 2 (≈ 4.16 µM) | ≤ 0.5 | 1 (≈ 2.08 µM) | ≤ 0.5 |
| C=CC1=C(C(=O)O)N2C(=O)[C@@H](NC(=O)/C(=N\OCC(=O)O)c3csc(N)n3)[C@H]2SC1 [CEFIXIME] | > 1 | > 1 | > 1 | 0.5 (≈ 1.1 µM) | 0.5 (≈ 1.1 µM) | 0.5 (≈ 1.1 µM) | 0.5 (≈ 1.1 µM) | > 1 | > 1 | > 1 | 0.5 (≈ 1.1 µM) | 0.5 (≈ 1.1 µM) | > 1 | 0.5 (≈ 1.1 µM) | > 1 | 1 (≈ 2.21 µM) |
| CO/N=C(\C(=O)N[C@@H]1C(=O)N2C(C(=O)O)=C(COC(C)=O)CS[C@H]12)c1csc(N)n1 [CEFOTAXIME] | 0.5 (≈ 1.1 µM) | 0.5 (≈ 1.1 µM) | 1 (≈ 2.2 µM) | ≤ 0.06 | 0.12 (≈ 0.263 µM) | ≤ 0.06 | ≤ 0.06 | 0.5 (≈ 1.1 µM) | 0.5 (≈ 1.1 µM) | 0.5 (≈ 1.1 µM) | 0.12 (≈ 0.263 µM) | 0.12 (≈ 0.263 µM) | 1 (≈ 2.2 µM) | ≤ 0.06 | 0.5 (≈ 1.1 µM) | 0.12 (≈ 0.263 µM) |
| CN(C)CCn1nnnc1SCC1=C(C(=O)O)N2C(=O)[C@@H](NC(=O)Cc3csc(N)n3)[C@H]2SC1 [CEFOTIAM] | 4 (≈ 7.61 µM) | 4 (≈ 7.61 µM) | > 4 | ≤ 0.5 | ≤ 0.5 | ≤ 0.5 | ≤ 0.5 | 4 (≈ 7.61 µM) | 2 (≈ 3.8 µM) | 4 (≈ 7.61 µM) | ≤ 0.5 | ≤ 0.5 | > 4 | ≤ 0.5 | 4 (≈ 7.61 µM) | ≤ 0.5 |
| CO/N=C(\C(=O)N[C@@H]1C(=O)N2C(C(=O)[O-])=C(C[n+]3ccn4ncccc43)CS[C@H]12)c1nsc(N)n1 [CEFOZOPRAN] | 0.5 (≈ 0.97 µM) | 0.5 (≈ 0.97 µM) | 1 (≈ 1.94 µM) | 0.12 (≈ 0.233 µM) | 0.12 (≈ 0.233 µM) | 0.12 (≈ 0.233 µM) | 0.12 (≈ 0.233 µM) | 1 (≈ 1.94 µM) | 0.5 (≈ 0.97 µM) | 0.5 (≈ 0.97 µM) | 0.12 (≈ 0.233 µM) | 0.12 (≈ 0.233 µM) | 2 (≈ 3.88 µM) | 0.12 (≈ 0.233 µM) | 1 (≈ 1.94 µM) | 0.12 (≈ 0.233 µM) |
